Assay results taken from ChEMBL document CHEMBL1955820, “Diazeniumdiolated carbamates: a novel class of nitric oxide donors” (Bioorg Med Chem, 2012).

Legend:
U-937 [1] = test: Prodrug activation in human U937 cells assessed as intracellular NO-release by measuring increase in fluorescence at 10 uM after 90 mins by DAF-FM diacetate-based fluorescence assay relative to control; type: cell-based; settings: u-937, 1.5 h
Summary of the method: (§1)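 U937 cells in RPMI 1640 with 10% fetal calf serum at 37 °C, 5% CO2. Probe loading used 2.5 µM DAF-FM diacetate in HBSS for 30 min. Cells were then spun down, rinsed and resuspended in fresh HBSS. Compound in DMSO was added at 10 µM final for 90 min, with DMSO as control. Fluorescence was read at ex 485/em 525 nm.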

[2] = Drug uptake in human TERT immortalized BJ-5ta cells by DAF-FM diacetate-based fluorescence assay; type: ADME, cell-based; settings: htert-bj
Summary of the method: (§2)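 BJ-5ta cells, grown in DMEM:199 medium (4:1) with 10% fetal calf serum, were loaded with 2.5 µM DAF-FM diacetate in HBSS for 30 min at 37 °C, 5% CO2, then rinsed into fresh HBSS. Compound in DMSO was added at 10 µM final for 90 min, with DMSO as control. Fluorescence was read at ex 485/em 525 nm. Mean of 16 independent experiments.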

U-937 [3] = test: Drug uptake in human U937 cells by DAF-FM diacetate-based fluorescence assay; type: ADME, cell-based; summary of the method: as §1
[4] = Prodrug activation in human TERT immortalized BJ-5ta cells assessed as intracellular NO-release by measuring increase in fluorescence at 10 uM after 90 mins by DAF-FM diacetate-based fluorescence assay relative to control; type: cell-based; settings: htert-bj, 1.5 h; summary of the method: as §2
[5] = Prodrug activation in PBS assessed as production of nitrous oxide per mol of prodrug by gas chromatography in presence of GSH; settings: buffer
Summary of the method: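 Glutathione-activated release in pH 7.4 buffer with 3.6–3.9 mM GSH and 50 µM DTPA, argon-sparged, at 37 °C. Prodrug was injected from a 10 mM DMSO stock. N2O was measured by GC with electron capture detection on a packed ShinCarbon column: 90 to 200 °C at 20 °C/min, He carrier 30 mL/min.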

| SMILES | fold change (FC) (U-937 [1]) | Drug uptake [2] | Drug uptake (U-937 [3]) | fold change (FC) [4] | Drug metabolism [5] [mol/mol] |
| --- | --- | --- | --- | --- | --- |
| CC(=O)OCO/N=[N+](\[O-])N(C(=O)OC(C)(C)C)C(C)C | 5.56 | Active | Active | 7.29 |  |
| CC(C)N(C(=O)OC(C)(C)C)/[N+]([O-])=N/Oc1ccc([N+](=O)[O-])cc1[N+](=O)[O-] | 10.5 | Active | Active | 49.67 | 0.02 |
| CCOC(=O)N1CCN(/[N+]([O-])=N/Oc2ccc([N+](=O)[O-])cc2[N+](=O)[O-])CC1 | 2.64 |  |  | 5.48 |  |
